Key:
A2780 [1] = assay: Compound was tested for inhibitory activity against A2780cisR human ovarian carcinoma cell line; activity expressed in Mean IC50 values; type: functional, cell-based
Method in brief: (§1)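 Cell survival in drug-treated cultures read by MTT assay. Compound stock solutions (0.5–1.2 mg/mL) were freshly prepared before use. Cells: ovarian carcinoma lines A2780, A2780cisR, CH1 and CH1cisR; normal murine keratinocytes Pam 212; Pam 212-ras, which are murine keratinocytes transformed with the v-H-ras oncogene and resistant to cis-DDP.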

CH1 [2] = assay: Compound was tested for inhibitory activity against CH1cisR human ovarian carcinoma cell line; activity expressed in Mean IC50 values; type: functional, cell-based; method in brief: as §1
CH1 [3] = assay: Compound was tested for inhibitory activity against CH1 human ovarian carcinoma cell line; activity expressed in Mean IC50 values; type: functional, cell-based; method in brief: as §1
[4] = (§2) Compound was tested for inhibitory activity against transformed Pam 212-ras murine keratinocytes; activity expressed in Mean IC50 values; type: functional, Mus musculus; method in brief: as §1
A2780 [5] = assay: Compound was tested for inhibitory activity against A2780 human ovarian carcinoma cell line; activity expressed in Mean IC50 values; type: functional, cell-based; method in brief: as §1
[6] = Compound was tested for inhibitory activity against normal Pam 212 murine keratinocytes; activity expressed in Mean IC50 values; type: functional, Mus musculus; method in brief: as §1
Mus musculus = species: Mus musculus; assay: as §2; type: functional, organism-based; method in brief: as §1

IC50 (A2780 [1]; a2780)	IC50 (CH1 [2]; ch1cisr)	IC50 (CH1 [3]; ch1)	IC50 [4]	IC50 (A2780 [5]; a2780)	IC50 (Mus musculus)	IC50 (A2780 [1]; Homo sapiens, A2780)	IC50 (CH1 [2]; Homo sapiens, CH1cisR)	IC50 (CH1 [3]; Homo sapiens, CH1)	IC50 (A2780 [5]; Homo sapiens, A2780)	Molecule	IC50 [6]
1000 nM	600 nM	350 nM	89 µM	280 nM	–	–	–	–	–	Platinum cyclobutane-1,1-dicarboxylic acid-bis-(naphthalimide) complex	158 µM
–	650 nM	–	–	–	165 µM	–	–	–	–	CISPLATIN	–
–	–	–	160 µM	–	–	> 100000 nM	> 100000 nM	> 10000 nM	> 10000 nM	O=C1c2cccc3cccc(c23)C(=O)N1CCNCCNCCN1C(=O)c2cccc3cccc(c23)C1=O	140 µM

From ChEMBL document CHEMBL1132556, “Combined effect of platination and intercalation upon DNA binding of novel cytotoxic Pt-bis(naphthalimide) complexes” (J Med Chem, 1999)
